Reference: ChEMBL document CHEMBL1132154, “Novel partial agonists for the histamine H(3) receptor with high in vitro and in vivo activity” (J Med Chem, 1999)

What was measured:
[1] = biological target: Histamine H3 receptor (Cavia porcellus) (UniProt Q9JI35); experiment: Binding affinity for guinea pig ileum histamine H3 receptor; assay type: tissue-based
Procedure, shortened: (§1)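 Isolated guinea pig ileum segments, electrically evoked twitches; H3 antagonism from concentration-dependent inhibition of twitches by (R)-α-methylhistamine in presence of antagonist; agonist activity from concentration–response curves of the test compound in place of (R)-α-methylhistamine; each experiment at least in triplicate.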

[2] = biological target: Histamine H1 receptor (Cavia porcellus) (UniProt P31389); experiment: Antagonist activity against histamine H1 receptor in guinea pig ileum; assay type: functional, tissue-based
Procedure, shortened: (§2)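 Isolated guinea pig tissues: H1 activity on ileum, H2 activity on spontaneously beating right atrium, by standard functional methods; each test at least in triplicate; exact type of interaction not determined in every case.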

Histamine H3 receptor [3] = biological target: T1, Histamine H3 receptor (Rattus norvegicus, UniProt Q9QYN8); experiment: Antagonist activity against histamine H3 receptor on synaptosomes of rat cerebral cortex; assay type: functional, subcellular, Brain
Procedure, shortened: (§3)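 Rat cerebral cortex synaptosomes; K+-evoked depolarization-induced [3H]histamine release measured for H3 agonist and antagonist activity; intrinsic activity derived from this preparation; at least triplicate.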

Histamine H3 receptor [4] = biological target: T1, Histamine H3 receptor; experiment: (§4) In vitro binding affinity against histamine H3 receptor from synaptosomes of rat cerebral cortex; assay type: subcellular, Brain
Histamine H3 receptor [5] = biological target: T1, Histamine H3 receptor; experiment: In vitro intrinsic activity against histamine H3 receptor from synaptosomes of rat cerebral cortex; assay type: subcellular, Brain; procedure, shortened: as §3
[6] = biological target: Histamine H3 receptor (Cavia porcellus) (UniProt Q9JI35); experiment: Antagonist activity against histamine H3 receptor in guinea pig ileum; assay type: functional, tissue-based; procedure, shortened: as §1
[7] = biological target: Histamine H3 receptor (Mus musculus) (UniProt P58406); experiment: In vivo intrinsic activity against histamine H3 receptor in mice after peroral administration; assay type: organism-based
Procedure, shortened: (§5)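 Swiss mice dosed orally with compounds as a methylcellulose suspension; brain histamine turnover assessed from increased (antagonist) or decreased (agonist) cerebral cortex N-methylhistamine level; intrinsic activity from modulation of this metabolite level; at least in triplicate.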

[8] = biological target: Histamine H3 receptor (Mus musculus) (UniProt P58406); experiment: In vivo agonistic activity against histamine H3 receptor in mice after peroral administration; assay type: functional, organism-based; procedure, shortened: as §5
[9] = biological target: Histamine H2 receptor (Cavia porcellus) (UniProt P47747); experiment: Antagonist activity against histamine H2 receptor in guinea pig atrium; assay type: functional, tissue-based; conditions: Cardiac atrium; procedure, shortened: as §2
Histamine H3 receptor [10] = biological target: T1, Histamine H3 receptor; experiment: as §4; assay type: subcellular, Brain; procedure, shortened: as §3; remark: listed apart in the source

T1 sequence (Q9QYN8 whole entry): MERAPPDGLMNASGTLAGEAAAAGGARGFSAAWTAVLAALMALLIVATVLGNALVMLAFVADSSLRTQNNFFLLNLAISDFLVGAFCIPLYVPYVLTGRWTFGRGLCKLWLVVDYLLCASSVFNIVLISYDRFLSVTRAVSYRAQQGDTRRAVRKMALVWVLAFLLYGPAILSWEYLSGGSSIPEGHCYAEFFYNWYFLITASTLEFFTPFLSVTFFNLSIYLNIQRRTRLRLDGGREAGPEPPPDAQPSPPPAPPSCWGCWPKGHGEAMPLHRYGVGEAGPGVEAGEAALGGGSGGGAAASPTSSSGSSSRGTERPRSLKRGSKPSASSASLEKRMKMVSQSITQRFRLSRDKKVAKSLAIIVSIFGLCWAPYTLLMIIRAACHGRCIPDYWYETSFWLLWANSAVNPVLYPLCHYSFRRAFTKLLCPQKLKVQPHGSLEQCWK
Histamine H1 receptor (Cavia porcellus), sequence (P31389 whole entry): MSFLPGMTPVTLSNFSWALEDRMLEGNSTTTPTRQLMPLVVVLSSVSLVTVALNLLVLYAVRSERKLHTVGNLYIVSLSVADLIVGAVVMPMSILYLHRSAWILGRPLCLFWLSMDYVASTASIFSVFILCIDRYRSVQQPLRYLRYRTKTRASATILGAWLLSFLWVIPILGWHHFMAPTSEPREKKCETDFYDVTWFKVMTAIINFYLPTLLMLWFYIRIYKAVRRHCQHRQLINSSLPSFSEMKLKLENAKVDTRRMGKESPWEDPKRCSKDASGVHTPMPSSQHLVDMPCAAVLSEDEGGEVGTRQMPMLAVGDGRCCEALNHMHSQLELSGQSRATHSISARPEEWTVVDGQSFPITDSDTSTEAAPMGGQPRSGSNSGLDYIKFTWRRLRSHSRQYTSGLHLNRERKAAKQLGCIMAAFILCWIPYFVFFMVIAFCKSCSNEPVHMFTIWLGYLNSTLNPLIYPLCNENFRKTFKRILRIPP
Histamine H2 receptor (Cavia porcellus), sequence (P47747 whole entry): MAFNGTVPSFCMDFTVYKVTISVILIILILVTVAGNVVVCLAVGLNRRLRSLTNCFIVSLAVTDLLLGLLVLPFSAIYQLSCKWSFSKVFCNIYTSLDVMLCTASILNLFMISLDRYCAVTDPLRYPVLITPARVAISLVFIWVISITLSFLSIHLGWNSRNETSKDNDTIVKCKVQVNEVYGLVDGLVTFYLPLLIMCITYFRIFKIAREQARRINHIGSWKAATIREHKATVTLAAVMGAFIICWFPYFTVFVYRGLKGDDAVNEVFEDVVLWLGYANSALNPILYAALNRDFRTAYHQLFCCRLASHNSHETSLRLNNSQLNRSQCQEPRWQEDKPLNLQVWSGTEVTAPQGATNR
Histamine H3 receptor (Cavia porcellus), sequence (Q9JI35 whole entry): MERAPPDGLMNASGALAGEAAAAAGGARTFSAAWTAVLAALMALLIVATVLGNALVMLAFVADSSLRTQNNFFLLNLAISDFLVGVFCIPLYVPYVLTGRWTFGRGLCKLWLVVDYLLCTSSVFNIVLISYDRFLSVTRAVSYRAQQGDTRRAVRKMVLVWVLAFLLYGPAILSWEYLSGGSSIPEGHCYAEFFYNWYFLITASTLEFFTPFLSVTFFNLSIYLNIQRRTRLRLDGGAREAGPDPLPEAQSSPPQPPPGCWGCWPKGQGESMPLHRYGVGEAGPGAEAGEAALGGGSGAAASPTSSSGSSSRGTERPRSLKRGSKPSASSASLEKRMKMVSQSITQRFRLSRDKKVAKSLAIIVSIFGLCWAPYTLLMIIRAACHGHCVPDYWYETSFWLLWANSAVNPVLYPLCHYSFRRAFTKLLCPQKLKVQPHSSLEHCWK
Histamine H3 receptor (Mus musculus), sequence (P58406 whole entry): as the sequence (Q9QYN8 whole entry) above, with T15A, A286T, A290G, R387H, I389V counted along it

Row | Compound | Kb [1] | pkB [2] | Ki (Histamine H3 receptor [3]) | Ki (Histamine H3 receptor [4]) | Intrinsic activity (Histamine H3 receptor [5]) | pkB [6] | Intrinsic activity [7] | ED50 [8] | pkB [9] | EC50 (Histamine H3 receptor [10])
1 | CC(C)(C)CCOCCCc1c[nH]cn1 | 42 nM | 4.5 | 10 nM | 10 nM | 0.55 | 7.38 | 1 | 0.29 mg/kg | < 4 | 45 nM
2 | CCC(C)(C)NC(=O)OCCCc1c[nH]cn1 | 46 nM | 4.8 |  |  |  | 7.34 | 0.4 | 0.2 mg/kg | 3.5 | 
3 | CC(C)COCCCc1c[nH]cn1 | 228 nM |  | 138 nM | 139 nM |  | 6.64 |  |  |  | 
4 | CC(C)NC(=O)OCCCc1c[nH]cn1.O=CC(=O)/C(O)=C/O | 91 nM | < 4 | 81.3 nM | 82 nM |  | 7.04 |  | 15 mg/kg | < 4.3 | 
5 | CC(C)(C)CCNC(=O)OCCCc1c[nH]cn1.O=CC(=O)/C(O)=C/O | 30 nM | 4.2 |  |  |  | 7.53 |  |  | 4.3 | 
6 | CC(C)CCCOCCCc1c[nH]cn1 | 13 nM | 5 | 9.33 nM | 9.4 nM | 0.25 | 7.89 | 0.6 | 0.15 mg/kg | 4.6 | 
7 | CC(C)CCOCCCc1c[nH]cn1 | 93 nM | 4.5 | 14.1 nM | 14 nM | 0.22 | 7.03 | 1 | 0.51 mg/kg | 3.5 | 128 nM

Next, values leading:

Row | Kb [1] | pkB [2] | Ki (Histamine H3 receptor [3]) | Ki (Histamine H3 receptor [4]) | Intrinsic activity (Histamine H3 receptor [5]) | pkB [6] | Intrinsic activity [7] | ED50 [8] | pkB [9] | EC50 (Histamine H3 receptor [10]) | Compound
8 | 6.6 nM |  |  |  |  |  | 1 | 1 mg/kg |  |  | N=C(N)SCCc1c[nH]cn1
9 | 60 nM | < 4 |  |  |  | 7.22 | 0.7 | 0.9 mg/kg | < 4 |  | CC(C)(C)NC(=O)OCCCc1c[nH]cn1.O=CC(=O)/C(O)=C/O
10 | 40 nM | 3.5 | 22.9 nM | 23 nM | 0.15 | 7.4 | 0.7 | 0.48 mg/kg | 3.2 |  | CC(C)(C)CNC(=O)OCCCc1c[nH]cn1.O.O=C(O)C(=O)O
11 | 28 nM | 6 | 41.7 nM | 42 nM |  | 7.58 |  |  | 4.3 |  | CC(C)(C)CC(C)(C)NC(=O)OCCCc1c[nH]cn1
12 | 41 nM | < 4.5 |  |  |  | 7.39 |  | > 10 mg/kg | < 4 |  | CC(C)CNC(=O)OCCCc1c[nH]cn1
